Bioassay records (PubChem)
A selection: hits, their analogues and other compounds. The true share with any hit is near 4%.
Hsp70 act = transcriptional activators of Hsp70; HeLa Hsp70 promoter luciferase reporter, luminescence; scaled: vehicle 0, proteasome-inhibitor control 100%; 200,000 tested, 0.04% active; activation, % at 10 µM; AID 1203;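 active = activation above the mean across all tested compounds plus 3 SD, cutoff set per campaign, cut at about 5.5% in these data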;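 also: 100% = MG132 at 30 µM as the positive control and 0% = DMSO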
Mdm2 ligase inh = inhibitors of human Mdm2 E3 ubiquitin ligase; signal enhancement, % at 5 µM; cell-based MDM2 ubiquitination luciferase reporter, 2 h; 0 = plate control, 100 = twice control, blank-subtracted; 210,000 tested, 0.11% active; Q00987;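 active = signal enhancement of 30% or more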;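 also: luminescence tracks abundance of the self-degrading MDM2-luciferase fusion protein; higher signal means inhibition of MDM2 E3 ligase activity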
Target sequence (Q00987 whole entry, looked up, the tested form may be a part): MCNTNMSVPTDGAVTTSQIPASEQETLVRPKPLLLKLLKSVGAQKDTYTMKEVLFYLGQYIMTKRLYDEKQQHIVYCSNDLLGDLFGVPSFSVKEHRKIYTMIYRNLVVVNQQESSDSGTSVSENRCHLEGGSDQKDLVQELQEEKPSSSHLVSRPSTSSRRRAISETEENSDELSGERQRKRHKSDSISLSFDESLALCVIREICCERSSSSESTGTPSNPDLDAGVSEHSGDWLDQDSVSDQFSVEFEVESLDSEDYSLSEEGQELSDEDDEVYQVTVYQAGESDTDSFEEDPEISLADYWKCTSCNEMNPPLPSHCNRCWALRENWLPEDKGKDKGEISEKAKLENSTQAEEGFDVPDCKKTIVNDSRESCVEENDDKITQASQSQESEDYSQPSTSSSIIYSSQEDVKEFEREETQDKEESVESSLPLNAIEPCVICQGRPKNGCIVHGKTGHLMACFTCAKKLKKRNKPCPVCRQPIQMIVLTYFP
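Assay system: stable mammalian line carrying autodegrading MDM2–luciferase fusion reporter; amount: 2000 cells seeded into each well; buffer or medium: DMEM; benchmarks: plate control and blank wells; signal: luciferase luminescence; timing: 2 h compound exposure at 37 °C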
S1P3 antag-1 = S1P3 (human) receptor antagonism; CHO S1P3 NFAT-BLA reporter, FRET fluorescence, antagonist mode; inhibition, % at 4.98 µM; 170,000 tested, 0.27% active;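 active = inhibition above the plate cutoff, the mean inhibition of test wells on that plate plus 3 SD, cut at about 28% in these data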;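 also: cells challenged with S1P at its EC80 of 0.8 µM; blue over green emission ratio from cleaved BLA substrate after 4 h stimulation; 0% = S1P-stimulated wells and 100% = unstimulated DMSO-only wells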
CHOP inh = inhibitors of CHOP induction in ER stress response; CHO-K1 CHOP-promoter luciferase, tunicamycin-induced, 15-18 h; AID 2732; 220,000 tested, 3.8% active; inhibition, % at 10 µM;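 active = compounds that reduced the stress-induced luciferase reporter signal by more than about 70% of percent inhibition, limit read from the data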;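 also: 0% = tunicamycin plus vehicle and 100% = wells without tunicamycin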
S1P3 antag-2 = human S1P3 receptor antagonism, confirmation. shares compounds with S1P3 antag-1. CHO S1P3 NFAT-BLA reporter, FRET, antagonist mode. inhibition, % at 4.98 µM. 240 tested, 30% active. AID 1429;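 active = inhibition above the hit threshold that was computed for the earlier primary screen, cut at about 30% in these data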;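 also: 0% = S1P-stimulated wells and 100% = unstimulated DMSO-only wells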
Hsp70 act dose = activates Hsp70 transcription in dose response; 70 tested, 10% active; shares compounds with Hsp70 act; HeLa hsp70.1pr-luc reporter, luciferase luminescence; calls only at 99 µM;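 active = over 50% activation at some tested dose; inactive = under 50% activation at every tested dose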
CHOP confirm = confirmation of CHOP induction inhibitors; shares compounds with CHOP inh; CHO-CHOP promoter luciferase reporter, tunicamycin-induced, luminescence; inhibition, % at 10 µM; 2,100 tested, 45% active; AID 504437;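 active = mean of three repeat readings of reporter signal inhibition above a set limit, cut at about 70% in these data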;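 also: 0% = tunicamycin plus vehicle and 100% = wells lacking tunicamycin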
Numbers without * were called inactive; i = inactive; · = no result given; + = active, no number.

SMILES	Hsp70 act	Mdm2 ligase inh	S1P3 antag-1	CHOP inh	Hsp70 act dose	others
N=C1S/C(=C\c2ccccc2F)C(=O)N1c1ccc(F)cc1	0	-18	11	-4	·
CC(C)NC(=O)/C(=C/c1cn(-c2ccccc2)nc1-c1cccc([N+](=O)[O-])c1)NC(=O)c1ccccc1	0	-8	2	-1	·
COC(=O)c1ccc2c(c1)C(C)(C)C(/C=C/c1ccccc1O)=[N+]2C	8.4*	-47	·	108*	+	CHOP confirm=120*
CCCCCCCCCS(=O)(=O)N/N=C/c1cccc([N+](=O)[O-])c1	0	-8	·	99*	·	CHOP confirm=97*
O=C1S/C(=C/c2ccccc2)C(=O)N1CC(O)Cn1c2ccccc2c2ccccc21 (configuration not stated)	0	-6	40*	35	·	S1P3 antag-2=-18
Cc1cc(C(=O)OC(C(=O)Nc2ccc(C)c(Cl)c2)c2ccccc2)c(C)o1 (configuration not stated)	0	-12	53*	40	·	S1P3 antag-2=40*
CCN(c1ccccc1)S(=O)(=O)c1ccc(Cl)c(NC(=O)COC(=O)c2ccc[nH]c2=O)c1	·	-4	-8	5	·
O=C(/C=C/c1cn(-c2ccccc2)nc1-c1ccccc1)Nc1ccc(C(=O)O)cc1	0	-15	-8	12	·
Cn1nc(-c2ccc(Cl)cc2)c2cc(C(=O)N3CCN(c4ccccc4)CC3)sc21	0	-23	-19	50	·
O=C(OCn1ncc(Br)c(Br)c1=O)c1ccccc1Cl	17*	14	·	111*	+	CHOP confirm=124*
CCCOc1c(Br)cc(C(=O)NCC)cc1OC	6.0*	-9	-23	22	i
COc1ccc2cc3cc(C(=O)NCc4cccnc4)oc3nc2c1	0	-14	30*	-12	·	S1P3 antag-2=-3
CCOC(=O)c1nc(NCc2ccccc2F)c2ccccc2n1	0	3	0	20	·
N#C/C(=C/c1ccc(N2CCCCCC2)o1)c1ccc(Cl)cc1	6.3*	·	·	103*	i	CHOP confirm=31
FC(F)(F)c1cccc(NC(=S)NC(c2ccccc2)c2ccccc2)c1	0	-13	45*	103*	·	S1P3 antag-2=49*;CHOP confirm=75*
Brc1ccc(C=Nc2ccc3c(c2)OCCOCCOCCO3)s1	0	8	-14	-13	·
CC(C)(C)C1C/C(=C/c2ccccn2)C(=O)/C(=C/c2ccccn2)C1 (configuration not stated)	46*	-6	-6	109*	+	CHOP confirm=137*
COc1ccc(NC(=O)/C(Cl)=C(/Cl)S(=O)Cc2ccc(Cl)cc2)cn1 (configuration not stated)	43*	39*	44*	107*	i	CHOP confirm=140*
Cc1cccc(OCc2nnc(SCc3cc(=O)n4cc(Br)ccc4n3)o2)c1	·	-12	29	21	·
CC(=O)N(CCN(C(C)=O)c1ccccc1)c1ccccc1	0	-7	-6	-20	·
CCOc1ccc(NC(=O)COc2ccc(C(=O)NCCc3ccccc3)cc2)cc1	0	-7	-6	-14	·
CCCCNc1ccc2c3c(cccc13)C(=O)N(CCCC)C2=O	·	-12	47*	-36	·	S1P3 antag-2=59*
CCOC(=O)C1C(=O)NC(SCC(=O)OC)=C(C#N)C1c1ccccc1OCC (configuration not stated)	0	-14	6	27	·
COc1ccc(N=Nc2[nH]c3ccc(C)cc3c2O)cc1	5.6*	13	2	91*	i
CCOC(=O)c1sc(NC(=O)CSc2nccc(C)n2)c(C#N)c1C	0	-19	·	38	·
SMILES	Hsp70 act	Mdm2 ligase inh	S1P3 antag-1	CHOP inh	Hsp70 act dose	others
COc1ccc(C(c2c(O)ccc3ccccc23)N2CCOCC2)c(OC)c1 (configuration not stated)	6.4*	-10	6	-45	i
CCOc1ccc(S(=O)(=O)n2cc(F)c(=O)[nH]c2=O)cc1	0	-5	6	-4	·
Cc1ccc(-n2c(Cl)c(Cl)nc(Cl)c2=O)cc1	6.4*	-23	2	110*	i	CHOP confirm=114*
Cn1c(=O)c2cc(S(=O)(=O)Nc3cc(C(=O)O)cc(C(=O)O)c3)ccc2n(C)c1=O	0	7	-17	6	·
CC1C/C(=C/c2ccccn2)C(=O)/C(=C/c2ccccn2)C1 (configuration not stated)	314*	46*	2	108*	+	CHOP confirm=113*
COc1ccc(OC)c(/C=C/C(=O)N2CCCc3ccccc32)c1	0	-7	3	28	·
